In ChEMBL document CHEMBL1145054, “Enantioselective syntheses and cytotoxicity of N,O-nucleosides” (J Med Chem, 2003):

Tests used:
HL-60 [1] = assay: Cytotoxic concentration required to cause 50% toxicity in HL-60 cell lines at 24 hours; assay type: functional; conditions: Homo sapiens, HL-60, 24 h
How it was run: (§1)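 Cells were exposed under optimal culture conditions to 8–512 μM test agent or to control medium for the stated time. Viability was scored by trypan blue exclusion. CC50 is the concentration causing 50% toxicity, determined from two or more experiments.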

HL-60 [2] = assay: Cytotoxic concentration required to cause 50% toxicity in HL-60 cell lines at 48 hours; assay type: functional; conditions: Homo sapiens, HL-60, 48 h; how it was run: as §1
HL-60 [3] = assay: Apoptotic concentration required to cause apoptosis in 50% of HL-60 cell lines at 24 hours; assay type: functional, cell-based; conditions: Homo sapiens, HL-60, 24 h
How it was run: (§2)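 Cells were exposed under optimal culture conditions to 8–512 μM test agent or to control medium for the stated time. They were then stained with acridine orange, and over 600 cells were counted by fluorescence microscopy. Cells counted as apoptotic had uniformly stained nuclei with chromatin condensation and nuclear fragmentation. AC50 is the concentration giving 50% apoptosis, determined from two or more experiments.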

HL-60 [4] = assay: Apoptotic concentration required to cause apoptosis in 50% of HL-60 cell lines at 48 hours; assay type: functional, cell-based; conditions: Homo sapiens, HL-60, 48 h; how it was run: as §2
MOLT-3 [5] = assay: Apoptotic concentration required to cause apoptosis in 50% of Molt-3 cell lines at 24 hours; assay type: functional, cell-based; conditions: Homo sapiens, MOLT-3, 24 h; how it was run: as §2
MOLT-3 [6] = assay: Apoptotic concentration required to cause apoptosis in 50% of Molt-3 cell lines at 48 hours; assay type: functional, cell-based; conditions: Homo sapiens, MOLT-3, 48 h; how it was run: as §2
MOLT-3 [7] = assay: Apoptotic concentration required to cause apoptosis in 50% of Molt-3 cell lines at 72 hours; assay type: functional, cell-based; conditions: Homo sapiens, MOLT-3, 72 h; how it was run: as §2
MOLT-3 [8] = assay: Cytotoxic concentration required to cause 50% toxicity in Molt-3 cell lines at 24 hours; assay type: functional; conditions: Homo sapiens, MOLT-3, 24 h; how it was run: as §1
MOLT-3 [9] = assay: Cytotoxic concentration required to cause 50% toxicity in Molt-3 cell lines at 48 hours; assay type: functional; conditions: Homo sapiens, MOLT-3, 48 h; how it was run: as §1
MOLT-3 [10] = assay: Cytotoxic concentration required to cause 50% toxicity in Molt-3 cell lines at 72 hours; assay type: functional; conditions: Homo sapiens, MOLT-3, 72 h; how it was run: as §1
THP-1 [11] = assay: Apoptotic concentration required to cause apoptosis in 50% of THP-1 cell lines at 24 hours; assay type: functional, cell-based; conditions: Homo sapiens, THP-1, 24 h; how it was run: as §2
THP-1 [12] = assay: Cytotoxic concentration required to cause 50% toxicity in THP-1 cell lines at 24 hours; assay type: functional; conditions: Homo sapiens, THP-1, 24 h; how it was run: as §1
U-937 [13] = assay: Apoptotic concentration required to cause apoptosis in 50% of U-937 cell lines at 24 hours; assay type: functional, cell-based; conditions: Homo sapiens, U-937, 24 h; how it was run: as §2
U-937 [14] = assay: Apoptotic concentration required to cause apoptosis in 50% of U-937 cell lines at 48 hours; assay type: functional, cell-based; conditions: Homo sapiens, U-937, 48 h; how it was run: as §2
U-937 [15] = assay: Apoptotic concentration required to cause apoptosis in 50% of U-937 cell lines at 72 hours; assay type: functional, cell-based; conditions: Homo sapiens, U-937, 72 h; how it was run: as §2
U-937 [16] = assay: Cytotoxic concentration required to cause 50% toxicity in U-937 cell lines at 24 hours; assay type: functional; conditions: Homo sapiens, U-937, 24 h; how it was run: as §1
U-937 [17] = assay: Cytotoxic concentration required to cause 50% toxicity in U-937 cell lines at 48 hours; assay type: functional; conditions: Homo sapiens, U-937, 48 h; how it was run: as §1
U-937 [18] = assay: Cytotoxic concentration required to cause 50% toxicity in U-937 cell lines at 72 hours; assay type: functional; conditions: Homo sapiens, U-937, 72 h; how it was run: as §1

O=c1[nH]c(=O)n(C2CCNO2)cc1F (stereo not drawn)
CC50 (HL-60 [1]): > 1000 µM | CC50 (HL-60 [2]): > 1000 µM | AC50 (HL-60 [3]): > 1000 µM | AC50 (HL-60 [4]): > 1000 µM | AC50 (MOLT-3 [5]): 329 µM | AC50 (MOLT-3 [6]): 96 µM | AC50 (MOLT-3 [7]): 13 µM | CC50 (MOLT-3 [8]): > 1000 µM | CC50 (MOLT-3 [9]): 806 µM | CC50 (MOLT-3 [10]): 366 µM | AC50 (THP-1 [11]): > 1000 µM | CC50 (THP-1 [12]): > 1000 µM | AC50 (U-937 [13]): > 1000 µM | AC50 (U-937 [14]): 123 µM | AC50 (U-937 [15]): 3 µM | CC50 (U-937 [16]): > 1000 µM | CC50 (U-937 [17]): > 1000 µM | CC50 (U-937 [18]): 687 µM
